A selection: hits, their analogues and other compounds. The true share with any hit is near 2.9%.
CaV13 ICDI inh: Disruptors of the CACNA1D IQ motif to Ca2+-dependent inactivation inhibitor domain association, primary screening, Förster resonance energy transfer in intact living …; HEK cells, CFP/YFP FRET ICDI-IQ, plate reader, 10 min; percent FRET-ratio fall versus neutral wells; inhibition, % at 12.3 µM; 0.098% of 340,000 active;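 active = mean replicate inhibition of at least 30% and at least 1% of replicates passing that level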;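 note: 0% = median of the neutral control wells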
Arr AP2 block: inhibitors of beta-arrestin/AP2 binding, primary screen, biochemical, GPCR trafficking, flow cytometry; FITC-arrestin peptide / GST-AP2 beads; AP2 beta2 appendage carries R879A mutation; inhibition, % at 10 µM; 0.31% of 340,000 active; AID 504490, 2011;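 active = inhibition above a set limit, near 3 SD of compounds lacking own fluorescence, cut at about 54% in these data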;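 note: plate controls were DMSO wells for no effect and 5 µM unlabelled arrestin peptide for full effect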
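Material – AP2 appendage R879A on GSH beads · Buffer or medium – PBS with 0.05% Tween 20 and 0.1% BSA · Probe or stimulus – fluorescein-tagged arrestin peptide at 50 nM final · Incubation – compound with beads 12 min RT, then probe 1 h RT · Detection – high-throughput flow cytometry of beads, ex 488, em 535 nm · Evaluation – percent response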
ADAM10 inh: human ADAM10 inhibitors, primary screen, biochemical, QFRET, HTS; Disintegrin and metalloproteinase domain-containing protein 10 (Homo sapiens), O14672; recombinant ADAM10, EDANS/DABCYL FRET peptide cleavage, 3 h; inhibition, % at 7 µM; 0.62% of 370,000 active; AID 720582, 2013;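 active = inhibition above a per-campaign cutoff equal to the mean of compounds falling between control-based bounds plus 3 SD, cut at about 20% in these data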;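 note: 0% = DMSO wells while the 100% control is not disclosed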
ADAM17 inh: ADAM17 inhibitors, primary screen, biochemical, QFRET; Disintegrin and metalloproteinase domain-containing protein 17 (Homo sapiens), P78536; recombinant ADAM17, EDANS/DABCYL FRET peptide cleavage; inhibition, % at 6.95 µM; 0.83% of 370,000 active;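 active = inhibition above the mean of compounds lying between control limits plus 3 SD, set per campaign, cut at about 8.5% in these data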;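 note: 0% = DMSO-only wells as the low control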
NRP1-CendR mod: modulators of CendR peptide binding to NRP-1, primary screen, biochemical, fluorescence polarization, uHTS | Neuropilin-1 (Homo sapiens), O14786 | FAM-RPARPAR peptide binding to NRP-1 | inhibition, % at 25 µM | 0.85% of 360,000 active;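 active = inhibition or corrected inhibition above about 18%, plus a signal ratio from 0.5 to 1.5, limit read from the data, passing the limit was not always enough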
FAS-TE inh: FAS thioesterase domain inhibitors, primary screen, biochemical, fluorescence intensity, uHTS; 0.67% of 360,000 active; recombinant FAS-TE, OMFH fluorogenic substrate, fluorescence endpoint; inhibition, % at 15 µM;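 active = compounds whose normalised, plate-corrected inhibition of enzyme fluorescence in the single-dose primary screen is 50% or more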;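 note: 0% = DMSO with enzyme and 100% = substrate without enzyme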
FAS-TE inh conf: FAS thioesterase domain inhibitors, confirmation, biochemical, fluorescence intensity, single concentration; shares compounds with FAS-TE inh; recombinant FAS-TE, OMFH fluorogenic substrate; inhibition, % at 15 µM; 45% of 2,300 active;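 active = compounds inhibiting the enzyme by at least 50% at 15 µM in any one of the replicates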;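 note: 0% = enzyme with DMSO only and 100% = wells lacking enzyme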
The depositor's hits bear a star; / = no result shown.

SMILES	CaV13 ICDI inh	Arr AP2 block	ADAM10 inh	ADAM17 inh	NRP1-CendR mod	FAS-TE inh	FAS-TE inh conf
CC(=O)Nc1cccc(NC(=O)NC2CC(=O)N(c3ccc4c(c3)OCCO4)C2)c1 (stereo not given)	-12.7	/	-1.2	1.1	-1.1	-6.2	/
O=C(Nc1cccc(C(=O)O)c1)/C(=C/c1cccc([N+](=O)[O-])c1)NC(=O)c1cccc(Br)c1	-2.2	-3.7	-4.9	-3.0	-5.2	62.4*	57.6*
CC(C=NNc1ccc([N+](=O)[O-])cn1)=Cc1ccccc1	-6.3	-9.6	-12.6	-1.9	-29.7	-1.4	/
N#Cc1nc(-c2ccco2)oc1NCc1cccnc1	-9.2	7.7	-66.3	-28.1	-4.8	-6.6	/
CC(=O)Nc1ccc(NC(=O)c2cc([N+](=O)[O-])cc([N+](=O)[O-])c2)cc1	-9.0	0.6	0.2	-3.4	6.1	13.9	/
O=C(O)C1=C[C@H](c2ccc3c(c2)OCO3)C[C@H](OCCCCO)O1	-11.3	30.1	-38.2	-17.4	2.3	-8.3	/
CSc1ccc(CNc2ncc(-c3cccc([N+](=O)[O-])c3)n2C)cc1	-6.1	8.0	-4.3	-1.1	16.9	25.9	/
COc1cc(OC)cc(-c2c(-c3ccc(F)cc3)c3cc(-c4cnc(OC)nc4)ccc3n2C)c1	-3.1	32.3	-2.6	0.8	15.7	23.8	/
COc1ccc2[nH]c3c(c2c1)CCN1C(=O)C(CC(=O)NCC24CC5CC(CC(C5)C2)C4)C[C@H](C(=O)N2CCOCC2)[C@@]31CCC1CCCC1 (stereo not given in full)	-5.7	-10.8	-9.0	-2.0	5.8	79.8*	14.8
CCN(CC)c1ncnc2c1ncn2[C@H]1CN(Cc2cccnc2)C[C@@H](CO)O1	-9.7	/	-3.0	5.5	1.4	-6.6	/
O=S1(=O)c2ccc(Br)cc2OC[C@@H](c2ccccc2)N1Cc1cn(CCC2OCCO2)nn1	/	/	-5.9	-3.6	/	/	/
O=C(C[C@H]1CC[C@@H](NC(=O)C2CC2)[C@@H](CO)O1)NCc1ccccc1Cl	-6.4	/	4.4	0.7	14.9	/	/
O=[N+]([O-])c1ccc(SN2CCCCC2)c([N+](=O)[O-])c1	-9.0	/	-5.5	-4.4	/	/	/
COc1cc(-n2c(C)nc3cc(C(=O)N4CCCC4)ccc32)cc(OC)c1OC	/	/	-8.8	-2.4	/	/	/
O=C(c1ccccc1F)N1CCN(c2ccccc2)CC1	-6.9	-11.0	-4.8	-2.3	-1.3	-6.9	/
Cc1ccc(S(=O)(=O)N2[C@@H](c3ccc(C(C)(C)C)cc3)C(C(=O)O)=CC[C@H]2c2ccc(Cl)cc2)cc1	-5.3	0.4	10.1	5.6	-62.1	55.1*	49.3*
COc1cc([N+](=O)[O-])cc(/C=N/NC(=O)c2cccnc2)c1O	-4.3	13.6	-254.6	0.5	-0.7	61.9*	74.4*
COc1cc(CN(C)c2ccc(S(=O)(=O)N3CCCC3)cn2)ccc1OC(F)F	-5.7	-2.4	3.0	-2.5	-0.3	68.3*	21.6
O=C(Nc1cccc([N+](=O)[O-])c1)Nc1ccc2c(c1)CCC2	-2.7	-2.6	6.9	0.8	20.1	53.1*	13.5
COC(=O)c1ccccc1NC(=S)NC(NC(=O)c1ccco1)C(Cl)(Cl)Cl (stereo not given)	-7.8	-0.9	/	/	-4.9	50.5*	42.0
CC(=O)NNc1nc(-c2ccccc2)cs1	-4.5	-7.5	-7.9	-0.9	-8.5	69.6*	54.8*
Cc1ccc2cc3cc(C(=O)N4CC(C)CC(C)C4)oc3nc2c1 (stereo not given)	-4.1	3.9	-17.2	-1.4	-0.9	81.9*	41.9
O=S(=O)(c1ccc(-c2csc(-c3cccnc3)n2)cc1)N1CCOCC1	-2.6	7.4	-10.9	-1.3	-1.3	78.7*	82.4*
COC(=O)[C@]1(CC(C)C)N[C@H](c2ccc(-c3ccc4c(c3)OCO4)cc2)[C@@H]2C(=O)N(C)C(=O)[C@@H]21	-9.5	14.4	-9.7	-6.0	1.7	31.0	/
O=C(/C=C/c1ccccc1)NC(=S)Nc1ccccc1	-6.8	5.6	3.8	4.0	-4.7	8.2	/
SMILES	CaV13 ICDI inh	Arr AP2 block	ADAM10 inh	ADAM17 inh	NRP1-CendR mod	FAS-TE inh	FAS-TE inh conf
Cc1cccc(C)c1Cn1c(C)c(C(=O)NCc2ccc([N+](=O)[O-])cc2)sc1=O	0.5	/	14.5	4.1	2.9	60.9*	62.2*
COC(=O)c1sc2ccccc2c1NC(=O)c1ccc(S(=O)(=O)N2CCCCC2)cc1	-2.4	11.8	4.7	2.5	0.7	62.4*	32.5
O=C(C[C@H]1C[C@H](C(=O)N2CCOCC2)[C@@]2(CCC3CCCC3)c3[nH]c4ccc(Cl)cc4c3CCN2C1=O)NCC12CC3CC(CC(C3)C1)C2	-5.6	43.3	-6.2	-6.7	8.6	82.0*	1.9
CCOC(=O)[C@@]12CCCC3=C1N(CCC3)C(=O)[C@H]2CC(=O)N1CCSCC1	/	/	-7.6	-2.6	/	/	/
O=[N+]([O-])c1cccc(NC(=S)NCCc2ccccc2)c1	-2.6	-5.2	4.5	5.6	-0.9	65.4*	56.5*
Cn1c(-c2ccccc2)cnc1NCc1cccc([N+](=O)[O-])c1	-2.7	6.8	-4.7	-1.5	-9.2	70.9*	67.2*
O=C(CN1C(=O)CSc2cc(S(=O)(=O)N3CCCCCC3)ccc21)NCCc1ccccc1	-7.6	2.2	-1.4	-4.6	-2.2	50.3*	8.5
Cc1ccc(C)c(S(=O)(=O)N2CCN(C(=O)[C@@H]3CCCN3C(=O)c3cccs3)CC2)c1	-17.1	0.6	1.2	-0.3	16.5	-8.6	/
Cc1nc2scc(-c3ccccc3)c2c(=O)o1	/	18.0	-8.4	-5.5	-6.6	50.6*	73.1*
O=C(N/C(=C/C=C\c1ccccc1)C(=O)N1CCOCC1)c1ccc(Br)cc1	-2.0	-13.7	5.9	0.6	1.5	65.0*	61.3*
N#Cc1nnn2c1nc(N)c1c(Cl)cccc12	-10.2	/	-61.1	-14.2	6.0	2.5	/

Screening data deposited in PubChem by several laboratories.
